This is a sample that favours compounds with a hit; in the whole collection about 1.8% have one here.
beta cell repl: inducers of MIN6 beta-cell proliferation, primary screen, ATP luminescence, uHTS; MIN6 cells proliferation, ATPlite luminescence, 48 h; cells starved in 0.2% serum; 100% = growth in 10% serum; proliferation, % at 10 µM; actives 0.29% (n = 330,000);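 active means compounds whose signal lies at least 3.5 SD above the mean of all wells on their plate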;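 further: 0% = DMSO-treated cells in low-serum medium and 100% = 10% serum control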
C8 TRAIL sens: viability loss with TRAIL in NB7+C8 cells, primary screen, TRAIL sensitizer project, cell-based, ATPlite luminescence; inhibition (viability loss, TRAIL sensitization), % at 10 µM; actives 1% (n = 360,000);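 active means compounds causing at least 50% loss of cell viability in the single-dose screen, relative to plate controls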
FLuc inh counter: firefly luciferase enzyme inhibitors, primary screen, artefact control for luciferase-based inhibitor screens, biochemical, luminescence, ATPLite | actives 1.5% (n = 200,000) | inhibition, % at 10 µM | 10 min | Luciferin 4-monooxygenase (Photinus pyralis), P08659 | AID 1006, 2008;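 active means inhibition above about 50% when tested at 10 µM, limit read from the data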
Target sequence (P08659 whole entry, looked up): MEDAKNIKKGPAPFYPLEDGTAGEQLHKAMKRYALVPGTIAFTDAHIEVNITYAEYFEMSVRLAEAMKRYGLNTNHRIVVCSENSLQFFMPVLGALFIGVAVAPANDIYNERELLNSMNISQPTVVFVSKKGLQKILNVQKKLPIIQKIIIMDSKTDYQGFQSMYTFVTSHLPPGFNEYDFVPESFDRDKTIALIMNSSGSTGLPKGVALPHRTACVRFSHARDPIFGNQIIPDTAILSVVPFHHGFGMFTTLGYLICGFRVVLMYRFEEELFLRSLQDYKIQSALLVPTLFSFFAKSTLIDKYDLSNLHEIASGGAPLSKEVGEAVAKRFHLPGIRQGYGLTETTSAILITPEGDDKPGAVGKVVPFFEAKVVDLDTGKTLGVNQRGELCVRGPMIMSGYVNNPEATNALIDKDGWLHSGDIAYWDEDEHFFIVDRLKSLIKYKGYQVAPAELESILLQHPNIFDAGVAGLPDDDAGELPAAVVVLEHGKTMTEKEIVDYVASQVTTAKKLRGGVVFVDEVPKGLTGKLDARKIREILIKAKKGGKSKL
PPC-1+TRAIL kill: compounds killing PPC-1 cancer cells with TRAIL present, primary screen, TRAIL potentiator project, ATPLite luminescence, uHTS; PPC-1 cells + TRAIL, ATPLite viability luminescence; cell killing (% activity), % at 4 µM or 5 µM; actives 0.41% (n = 220,000); AID 1443, 2008;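 active means cell killing above 50% in the first pass at 4 µM, then a duplicate retest at 5 µM averaging 50% or more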;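 further: plate controls were cells with TRAIL plus DMSO for no effect and medium-only wells lacking cells for full effect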
FLuc act counter: FLuc activators, initial screening, artefact control for FLuc-dependent activation tests, biochemical, ATPlite luminescence | ATPlite luciferase biochemical, 10 min; 0 = ATP-free wells, 1 = DMSO control | 200,000 tested, under 10 active | activation factor at 10 µM;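 active means luciferase activation factor, scaled between plate controls, of at least 2 with compound at 10 µM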
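Material: Luciferase/luciferin reagent mix | Doses: Test compounds dosed from 2 mM stocks in 100% DMSO | Timing: 10 min incubation after luciferase reagent addition, room temperature | Measured by: Luminescence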
hiPSC survival: enhancers of single-cell hiPSC survival, primary screen, ATPlite luminescence | actives 0.044% (n = 360,000) | survival enhancement, % at 20 µM | AID 602274, 2012 | 100% = ROCK inhibitor wells, 0% = DMSO; in the data active means survival enhancement above about 18%;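 further: cells exposed to compounds for 16 hours before the ATP read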
* hit, by the source's call; . = no result shown.

SMILES	beta cell repl	C8 TRAIL sens	FLuc inh counter	PPC-1+TRAIL kill	FLuc act counter	hiPSC survival
NC1=NN=C(c2ccc3c(c2)OCCO3)CS1	-4	47	79*	23	0.2	-1
Cn1cnc2c(oc3ccccc32)c1=O	-1	1	.	.	.	0
CCc1nnc(NC(=O)c2ccc(OC)cc2)s1	-4	8	83*	31	0.2	0
O=C(COC(=O)c1ccc(Br)cc1)NCCc1ccccc1	0	29	-9	16	1.1	1
O=C(NCCNc1ccccc1[N+](=O)[O-])c1cc(F)c(F)cc1Cl	-3	13	.	.	.	-1
CCN(CC)CCCNc1ccc(-c2nnc(-c3ccc(OCC(C)C)cc3)o2)cn1	-6	87*	.	.	.	0
CCc1nnc(NC(=O)c2nc(S(=O)(=O)Cc3ccc(C)cc3)ncc2Cl)s1	-8	95*	.	.	.	0
Cc1cccc(NC(=O)/C(C#N)=C/c2ccc[nH]2)c1C	2	9	.	.	.	0
CC(=O)c1ccc(NC(=O)Nc2ccccc2)cc1	-4	60*	35	40	0.6	-1
CC[C@@H](C)[C@H](CNC)NC[C@@H](Cc1cccc2ccccc12)NCCc1cccc(C(F)(F)F)c1	-7	96*	.	.	.	-4
Cc1nn(-c2ccccc2)c(Cl)c1/C=N/Nc1nc2ccccc2[nH]1	-4	35	65*	30	0.4	-4
COc1cccc(C(C)(O)c2nc(-c3cccs3)cs2)c1 (centres undefined)	.	13	.	.	.	1
O=C(NC(=O)c1ccccc1)Nc1ccccn1	-7	89*	.	.	.	0
COc1ccc(-c2coc3cc(OC)ccc3c2=O)cc1	.	32	.	.	.	-2
CCCCN1C(=O)C(CC(=O)NCc2ccco2)CC(C(=O)N2CCOCC2)=C1C (centres undefined)	.	5	.	.	.	-1
Oc1ccc(Cl)cc1CNCC1CCCCC1	0	14	.	.	.	-2
Cc1ccnc(NC(=O)CNC(=O)c2ccc(Br)o2)c1	0	0	.	.	.	0
Cc1cccc(NC(=O)c2cnc3sccn3c2=O)c1	-2	35	60*	44	0.4	-2
Cc1ccc(NC(=O)c2ccc(N/N=C/c3cccc(O)c3)c([N+](=O)[O-])c2)cc1	-5	44	-1	53*	1	0
COc1ccc(/C=C(\C#N)C(=O)Nc2ccccn2)cc1	-2	3	.	.	.	0
CC(=O)NS(=O)(=O)c1ccc(NC(=O)c2ccc3c(c2)OCO3)cc1	-2	-9	.	.	.	0
Cc1cccc2c(C(=O)N3CCCCC3)cc(-c3ccccc3)nc12	-5	12	.	.	.	0
CCSc1cnn(-c2ccccc2)c(=O)c1Cl	-4	-6	.	.	.	37*
O=C(Nc1ccc(-c2nc3ccc(NC(=O)c4cccs4)cc3[nH]2)cc1)c1cccs1	-4	32	-7	-9	1.1	-1
O=C(COC(=O)CSc1ccc([N+](=O)[O-])cc1)NCCC1=CCCCC1	-1	-2	.	.	.	-1
SMILES	beta cell repl	C8 TRAIL sens	FLuc inh counter	PPC-1+TRAIL kill	FLuc act counter	hiPSC survival
CC1CCC2(CC1)NC(=O)N(CC(=O)c1ccc(Cl)s1)C2=O (centres undefined)	3	12	.	.	.	0
Cc1ccc(S(=O)(=O)c2ccc([N+](=O)[O-])o2)cc1	.	92*	.	.	.	-1
CCc1nc2ccccc2n1Cc1ccc(OC)c(OC)c1	3	5	-7	6	1.1	-3
O=C1C(C=Nc2ccc(F)cc2)=C(O)c2ccccc21	-4	57*	77*	22	0.2	-2
COc1cccc(-c2cc3nc(-c4ccccc4)cc(N4CCN(C(=O)c5ccoc5)CC4)n3n2)c1	.	79*	.	.	.	-2
COC(=O)C(C)N1C(=O)S/C(=C\c2cc(C)n(-c3ccccn3)c2C)C1=O (centres undefined)	-4	60*	56*	31	0.4	-2
Cc1onc(-c2c(F)cccc2Cl)c1C(=O)ONC(=O)c1ccccc1	2	19	.	-5	.	0
COc1cccc(/C=C/C(=O)Nc2cccc(C(C)=O)c2)c1OC	0	49	68*	28	0.3	-1
Cc1ccc(S(=O)(=O)NCCC(=O)NCC(=O)Nc2c(C)cccc2C)cc1C	1	-19	.	.	.	1
CCOC(=O)C1=CCN(S(=O)(=O)c2ccccc2C)C1c1ccc(Cl)cc1 (centres undefined)	.	59*	.	.	.	4
COc1ccc(/C=N/Nc2nnc(-c3ncc[nH]3)c3ccccc23)cc1	-1	24	72*	44	0.3	0
O=c1oc2ccccc2cc1-c1nc(-c2ccccc2)no1	-3	8	75*	24	0.3	2
COc1ccc(Cn2c(SCc3cc(C)ccc3C)nc3cc(OC)c(OC)cc3c2=N)cc1	-6	92*	0	18	1	-4
O=C(Nc1ccccc1)NN(C(=O)CCl)c1ccccc1	-7	97*	.	.	.	-1
c1coc(C2Nc3ccccc3C3OCCC23)c1 (centres undefined)	-1	8	3	17	1	-1
CC(=O)Nc1cc2nn(-c3ccccc3)nc2cc1C	-4	46	.	.	.	0
CCn1c(C)cc(C(=O)CN2C(=O)c3ccccc3S2(=O)=O)c1C	-7	34	.	.	.	-2
Nc1nc(Sc2ccc([N+](=O)[O-])c3nonc23)c2[nH]cnc2n1	.	75*	.	.	.	-2
O=C(N/N=C/c1cccc2nccnc12)c1ccccc1O	-4	6	.	20	.	0
CCCCCCC(=O)Nc1ccc(C(=O)N/N=C/c2cccnc2)cc1	-3	-5	-2	-11	1	6
O=c1[nH]c2ccccc2cc1-c1nnn(-c2ccc(Cl)c(Cl)c2)n1	-1	-14	.	.	.	-3
CC(=O)Nc1sc2c(c1-c1nc3ccccc3s1)CN(C(C)C)CC2	-6	54*	.	.	.	-5
O=c1[nH][nH]c2c1[C@H](CCc1cccc(Cl)c1)O[C@H](CCc1ccccc1)C2	.	-28	.	.	.	0
